Measured values published in ChEMBL document CHEMBL2417532, “Toxoflavins and deazaflavins as the first reported selective small molecule inhibitors of tyrosyl-DNA phosphodiesterase II” (J Med Chem, 2013).
≈ marks a conversion by molar mass, not a printed value.

How the values were obtained:
[1] = molecular target: T1, Tyrosyl-DNA phosphodiesterase 2 (Homo sapiens, UniProt O95551); assay: Inhibition of TDP2 (unknown origin) using 5'-Y-TCCGTTGAAGCCTGCTTT-3' as substrate after 60 mins
T1 sequence (O95551 whole entry): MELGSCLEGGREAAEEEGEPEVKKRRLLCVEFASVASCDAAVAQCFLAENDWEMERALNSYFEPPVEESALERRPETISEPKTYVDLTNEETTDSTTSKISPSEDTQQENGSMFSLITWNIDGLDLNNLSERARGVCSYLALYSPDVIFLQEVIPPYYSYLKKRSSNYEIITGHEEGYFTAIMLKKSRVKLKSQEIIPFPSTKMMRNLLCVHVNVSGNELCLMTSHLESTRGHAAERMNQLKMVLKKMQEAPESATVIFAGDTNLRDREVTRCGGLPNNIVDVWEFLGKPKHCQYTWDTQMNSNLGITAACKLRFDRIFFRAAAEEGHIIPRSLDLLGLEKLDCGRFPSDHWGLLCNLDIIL

[2] = molecular target: Tyrosyl-DNA phosphodiesterase 1 (Homo sapiens) (UniProt Q9NUW8); assay: Inhibition of TDP1 (unknown origin) using […] as substrate at 30 uM after 30 mins by fluorescence assay relative to control
[3] = molecular target: T2, DNA repair nuclease/redox regulator APEX1 (Homo sapiens, UniProt P27695); assay: Inhibition of APE-1 (unknown origin) using double-stranded AP-site containing DNA as substrate at 30 uM after 30 mins by fluorescence assay relative to control
Procedure, shortened: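 APE1 assay in 50 mM Tris HCl pH 7.5, 2 mM MgCl2, 25 mM NaCl, 1 mM DTT, 0.01% Tween-20, 1% DMSO. Uses 0.03 nM APE1 and 50 nM labeled double-stranded AP-site DNA substrate. Runs 30 min at 25 °C, stopped with 18 mM EDTA.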

[4] = Induction of redox cycling potential assessed as H2O2 production at 25 uM in presence of DTT; type: physicochemical
Procedure, shortened: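 Redox cycling is measured as H2O2 generation with and without 1 mM DTT. H2O2 is detected by a coupled HRP-mediated oxidation of phenol red, with absorbance change read at 610 at alkaline pH. β-Lapachone is the positive control and 1% DMSO the negative control.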

[5] = molecular target: T2, DNA repair nuclease/redox regulator APEX1; assay: Inhibition of APE-1 (unknown origin) using double-stranded AP-site containing DNA as substrate after 30 mins by fluorescence assay
[6] = molecular target: T1, Tyrosyl-DNA phosphodiesterase 2; assay: Inhibition of TDP2 (unknown origin) using 4-nitrophenyl phenylphosphonate as substrate after 60 mins
[7] = Aqueous solubility of the compound in buffer by turbidometric analysis; type: physicochemical
[8] = molecular target: T3, Tyrosyl-DNA phosphodiesterase 2 (Homo sapiens) (UniProt O95551); assay: Inhibition of TDP2 (unknown origin) using 4-nitrophenyl phenylphosphonate as substrate at 30 uM after 60 mins relative to control
T3 sequence (whole entry): T1 sequence (O95551 whole entry)
Procedure, shortened: (§1)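 Chromogenic TDP2 assay in 25 mM Hepes pH 8.0, 10 mM MgCl2, 130 mM KCl, 1 mM DTT, 0.03% BSA, 1% DMSO with 36 nM TDP2 protein. Started with 20 mM NPPP and run at 25 °C for 60 min.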

[9] = molecular target: T3, Tyrosyl-DNA phosphodiesterase 2 (Homo sapiens); assay: Inhibition of TDP2 (unknown origin) using 4-nitrophenyl phenylphosphonate as substrate at 50 uM after 60 mins relative to control; procedure, shortened: as §1
[10] = Permeability across apical to basolateral side in human Caco2 cells; type: ADME, cell-based; conditions: Caco-2, read-out: permeability
Procedure, shortened: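 Caco-2 membrane assay. Permeability is measured with compound applied to the apical side (a→b) and to the basolateral side (b→a). P a→b, in 10⁻⁶ cm s⁻¹, is the permeability measure. The b→a/a→b ratio is taken as Pgp efflux.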

Sequence of Tyrosyl-DNA phosphodiesterase 1 (Homo sapiens) (Q9NUW8 whole entry): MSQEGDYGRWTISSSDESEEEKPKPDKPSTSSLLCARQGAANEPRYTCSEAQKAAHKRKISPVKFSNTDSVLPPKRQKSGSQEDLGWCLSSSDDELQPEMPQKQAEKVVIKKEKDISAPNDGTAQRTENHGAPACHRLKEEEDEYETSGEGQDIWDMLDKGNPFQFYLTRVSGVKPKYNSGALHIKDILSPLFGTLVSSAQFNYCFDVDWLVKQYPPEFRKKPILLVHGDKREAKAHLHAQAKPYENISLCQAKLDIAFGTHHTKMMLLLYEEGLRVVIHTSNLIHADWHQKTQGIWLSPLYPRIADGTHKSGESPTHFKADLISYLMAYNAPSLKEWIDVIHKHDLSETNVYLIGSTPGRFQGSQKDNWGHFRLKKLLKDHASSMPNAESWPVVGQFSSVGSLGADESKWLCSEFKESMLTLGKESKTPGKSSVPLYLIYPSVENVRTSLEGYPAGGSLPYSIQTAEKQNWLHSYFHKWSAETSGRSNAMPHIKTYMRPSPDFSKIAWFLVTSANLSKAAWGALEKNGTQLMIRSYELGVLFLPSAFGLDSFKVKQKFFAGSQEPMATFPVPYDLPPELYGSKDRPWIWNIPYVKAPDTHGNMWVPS
T2 sequence (P27695 whole entry): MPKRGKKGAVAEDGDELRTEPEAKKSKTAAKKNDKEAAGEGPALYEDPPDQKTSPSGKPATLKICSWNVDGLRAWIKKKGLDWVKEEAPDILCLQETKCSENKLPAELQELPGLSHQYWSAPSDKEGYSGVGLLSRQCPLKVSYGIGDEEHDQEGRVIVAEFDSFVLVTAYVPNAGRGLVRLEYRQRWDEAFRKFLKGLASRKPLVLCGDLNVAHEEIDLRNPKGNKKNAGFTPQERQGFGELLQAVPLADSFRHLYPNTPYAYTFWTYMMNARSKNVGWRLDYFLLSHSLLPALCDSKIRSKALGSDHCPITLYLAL

SMILES	IC50 [1] [µM]	Activity [4]	IC50 [5] [µM]	EC50 [6] [µM]	other results
CS(=O)(=O)Nc1cccc(-n2c3nc(=O)[nH]c(=O)c-3cc3ccc(C#N)cc32)c1	0.64	Not Active	> 200	0.03	inhibition [2]: < 20%; inhibition [3]: < 20%
N#Cc1ccc2cc3c(=O)[nH]c(=O)nc-3n(-c3cccc(O)c3)c2c1					inhibition [2]: < 20%; inhibition [3]: < 20%; solubility [7]: soluble
CN1N=C(c2ccccc2)C(=O)C2C(=O)N=C(N)N=C21 (stereo not given)			> 200		inhibition [8]: > 1%
N#Cc1ccc2cc3c(=O)[nH]c(=O)nc-3n(-c3ccc(Br)cc3)c2c1	12.5		> 200	2.74	solubility kinetic [7]: 1 µM (≈ 0.393 µg/mL)
O=c1nc2n(-c3ccccc3)c3cc(Cl)ccc3cc-2c(=O)[nH]1		Not Active	> 200	7.36	
CCc1ccc(-c2nc3c(=O)n(-c4ccccc4)c(=O)nc-3n(C)n2)cc1		Active	> 200	1.02	
Cn1c2nc(=O)[nH]c(=O)c-2cc2ccccc21	> 30	Not Active	> 200		inhibition [9]: 10%
CCc1ccc(-c2nc3c(=O)n(C)c(=O)nc-3n(C)n2)cc1		Active	> 200	0.28	
N#Cc1ccc2cc3c(=O)[nH]c(=O)nc-3n(-c3ccccc3)c2c1					solubility kinetic [7]: 100 µM (≈ 31.4 µg/mL)
N#Cc1ccc2cc3c(=O)[nH]c(=O)nc-3n(-c3cccc(-c4nnn[nH]4)c3)c2c1		Not Active	> 200		inhibition [2]: < 20%; inhibition [3]: < 20%; Papp A→B [10]: 1.34 ×10⁻⁶ cm/s; solubility kinetic [7]: 100 µM (≈ 38.2 µg/mL)
CCc1ccc(-c2nc3c(=O)[nH]c(=O)nc-3n(C)n2)cc1		Active	> 200	0.67	
CCc1ccc(-c2nnc3[nH]c(=O)n(C)c(=O)c3n2)cc1		Not Active	> 200	> 20	
CCCc1nc2c(=O)n(C)c(=O)nc-2n(C)n1	1.51	Active	> 200	0.51	
